Reference: ChEMBL document CHEMBL3860028, “Bioactive Phenanthrene and Bibenzyl Derivatives from the Stems of Dendrobium nobile” (J Nat Prod, 2016)
≈ marks a conversion by molar mass, not a printed value.

Key:
[1] = Antifungal activity against Exserohilum turcicum after 4 to 14 days by serial dilution method; type: functional; conditions: Setosphaeria turcica
In short: (§1)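 Fungal strains kept on potato dextrose agar. Antifungal activity tested following NCCLS recommendations, with MIC values as the read-out. Prochloraz served as positive control.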

Alternaria citri = test: Antifungal activity against Alternaria citri after 4 to 14 days by serial dilution method; type: functional
In short: (§2)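 Fungus maintained on potato dextrose agar. Antifungal activity determined as MIC following NCCLS (National […] for Clinical Laboratory Standards) recommendations, with prochloraz as the reference antifungal.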

[2] = Cytotoxicity against human MCF7 cells assessed as decrease in cell viability after 6 days by MTT assay; type: functional, cell-based; conditions: MCF7, 144 h
In short: (§3)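 Cell lines from College of Pharmacy, Hebei University, grown in DMEM with 5% fetal bovine serum at 37 °C under 5% CO2. Viability read by MTT method, IC50 values derived. Epirubicin served as positive control.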

Alternaria brassicicola = test: Antifungal activity against Alternaria brassicicola after 4 to 14 days by serial dilution method; type: functional; in short: as §1
[3] = Antifungal activity against Pestallozzia theae after 4 to 14 days by serial dilution method; type: functional; in short: as §1
[4] = Cytotoxicity against human A549 cells assessed as decrease in cell viability after 6 days by MTT assay; type: functional, cell-based; conditions: A549, 144 h; in short: as §3
[5] = Antifungal activity against Ceratocystis paradoxa moreau after 4 to 14 days by serial dilution method; type: functional; conditions: Thielaviopsis; in short: as §1
[6] = Antifungal activity against Diaporthe medusaea nitschke after 4 to 14 days by serial dilution method; type: functional; conditions: Diaporthe rudis; in short: as §1
[7] = Antifungal activity against Bipolaris oryzae after 4 to 14 days by serial dilution method; type: functional; in short: as §2
Colletotrichum truncatum = test: Antifungal activity against Colletotrichum capsici after 4 to 14 days by serial dilution method; type: functional; in short: as §1
[8] = Antifungal activity against Phytophthora parasitica var. nicotianae after 4 to 14 days by serial dilution method; type: functional; in short: as §1
[9] = Cytotoxicity against human HeLa cells assessed as decrease in cell viability after 6 days by MTT assay; type: functional, cell-based; conditions: 144 h; in short: as §3

Row | Structure (SMILES) | MIC [1] [µM] | MIC (Alternaria citri) [µM] | IC50 [2] [µM] | MIC (Alternaria brassicicola) [µM] | MIC [3] [µM] | IC50 [4] [µM] | MIC [5] [µM] | MIC [6] [µM] | MIC [7] [µM] | MIC (Colletotrichum truncatum) [µM] | MIC [8] [µM] | IC50 [9] [µM]
1 | COc1cc(O)cc2ccc3c(-c4c(O)cc(OC)c5c4ccc4cccc(O)c45)ccc(O)c3c12 | > 400 | > 400 | > 10 | > 400 | > 400 | > 10 | > 400 | > 400 | > 400 | > 400 | > 400 | > 10
2 | COc1cc(O)c2c(c1)CCc1cc(O)c(-c3cc4cccc(O)c4c4c(OC)cc(O)cc34)cc1-2 | > 400 | > 400 | > 10 | > 400 | > 400 | > 10 | > 400 | > 400 | > 400 | > 400 | > 400 | > 10
3 | COC1=CC(=O)C[C@H]2CC(=O)c3cccc(O)c3[C@@]12O | > 400 | > 400 | > 10 | > 400 | > 400 | > 10 | > 400 | > 400 | > 400 | > 400 | > 400 | > 10
4 | COc1cc(O)c2c(c1)CCc1cc(O)c(-c3c(OC)cc4c(c3O)-c3ccc(O)cc3CC4)cc1-2 | > 400 | > 400 | > 10 | > 400 | > 400 | > 10 | > 400 | > 400 | > 400 | > 400 | > 400 | > 10
5 | O=C1C=CC(=O)C2=C1CCc1cc(O)ccc12 | > 400 | > 400 | > 10 | > 400 | > 400 | > 10 | > 400 | > 400 | > 400 | > 400 | > 400 | > 10
6 | COc1cc(O)c2c(c1)CCc1cc(O)ccc1-2 [LUSIANTHRIDIN] | > 400 | > 400 | > 10 | > 400 | > 400 | > 10 | > 400 | > 400 | > 400 | > 400 | > 400 | > 10
7 | COc1c(O)cc2ccc3c(OC)c(O)ccc3c2c1OC | > 400 | > 400 | > 10 | > 400 | > 400 | > 10 | > 400 | > 400 | > 400 | > 400 | > 400 | > 10
8 | COc1cc(O)c2c(c1)CCc1cc(O)c(-c3c(O)c4cccc(O)c4c4c(OC)cc(OC)cc34)cc1-2 | > 400 | > 400 | > 10 | > 400 | > 400 | > 10 | > 400 | > 400 | > 400 | > 400 | > 400 | > 10
9 | COC1=CC(=O)c2c(ccc3cc(O)c(O)cc23)C1=O | > 400 | > 400 | > 10 | > 400 | > 400 | > 10 | > 400 | > 400 | > 400 | > 400 | > 400 | > 10
10 | COC1=CC(=O)C[C@@]2(CCc3cccc(O)c32)C1=O | > 400 | > 400 | 9.4 | > 400 | > 400 | 9.9 | > 400 | > 400 | > 400 | > 400 | > 400 | 9.8
11 | COC1=CC(=O)C[C@H]2CCc3cccc(O)c3[C@@]12O | > 400 | > 400 | > 10 | > 400 | > 400 | > 10 | > 400 | > 400 | > 400 | > 400 | > 400 | > 10
12 | COC1=CC(=O)C[C@]2(CCc3cccc(O)c32)C1=O | > 400 | > 400 | 9.4 | > 400 | > 400 | 9.9 | > 400 | > 400 | > 400 | > 400 | > 400 | 9.8
13 | COc1cc(O)cc(CCc2cccc(O)c2)c1 [BATATASIN III] | 102 (≈ 25 µg/mL) | 102 (≈ 25 µg/mL) | > 10 | 102 (≈ 25 µg/mL) | 205 (≈ 50.1 µg/mL) | > 10 | 102 (≈ 25 µg/mL) | 205 (≈ 50.1 µg/mL) | 102 (≈ 25 µg/mL) | 102 (≈ 25 µg/mL) | 205 (≈ 50.1 µg/mL) | > 10
14 | COc1c(O)cc2ccc3cc(O)ccc3c2c1OC [NUDOL] | > 400 | > 400 | > 10 | > 400 | > 400 | > 10 | > 400 | > 400 | > 400 | > 400 | > 400 | > 10
15 | COc1cc(CCc2cc(O)cc(O)c2)ccc1O [TRISTIN] | 385 (≈ 100 µg/mL) | 96.2 (≈ 25 µg/mL) | > 10 | 192 (≈ 50.1 µg/mL) | 96.2 (≈ 25 µg/mL) | > 10 | 96.2 (≈ 25 µg/mL) | 192 (≈ 50.1 µg/mL) | 96.2 (≈ 25 µg/mL) | 96.2 (≈ 25 µg/mL) | 385 (≈ 100 µg/mL) | > 10
16 | COc1cc(O)cc(CCc2ccccc2)c1 | 110 (≈ 25 µg/mL) | 110 (≈ 25 µg/mL) | > 10 | > 400 | 219 (≈ 50.1 µg/mL) | > 10 | 110 (≈ 25 µg/mL) | 219 (≈ 50.1 µg/mL) | 110 (≈ 25 µg/mL) | 110 (≈ 25 µg/mL) | 219 (≈ 50.1 µg/mL) | > 10
17 | COc1cc(O)c2c(c1)CCc1cccc(O)c1-2 | > 400 | > 400 | > 10 | > 400 | > 400 | > 10 | > 400 | > 400 | > 400 | > 400 | > 400 | > 10
18 | COc1cc2c(c(OC)c1O)-c1ccc(O)cc1CC2 [FLAVANTHRIDIN] | > 400 | > 400 | > 10 | > 400 | > 400 | > 10 | > 400 | > 400 | > 400 | > 400 | > 400 | > 10
19 | COc1cc(OC)c2c(cc(O)c3cccc(O)c32)c1-c1ccc(O)c2c1ccc1cc(O)cc(OC)c12 | > 400 | > 400 | > 10 | > 400 | > 400 | > 10 | > 400 | > 400 | > 400 | > 400 | > 400 | > 10
20 | CCCN(CCOc1c(Cl)cc(Cl)cc1Cl)C(=O)n1ccnc1 [PROCHLORAZ] | 33.3 (≈ 12.5 µg/mL) | 66.7 (≈ 25.1 µg/mL) | – | 33.3 (≈ 12.5 µg/mL) | 66.7 (≈ 25.1 µg/mL) | – | 66.7 (≈ 25.1 µg/mL) | 133 (≈ 50.2 µg/mL) | 133 (≈ 50.2 µg/mL) | 33.3 (≈ 12.5 µg/mL) | 133 (≈ 50.2 µg/mL) | –
